Measurements: ChEMBL document CHEMBL3997823, “New homoisoflavonoid analogues protect cells by regulating autophagy” (Bioorg Med Chem Lett, 2017)
Active and inactive are the calls of the source. The rule behind the calls is not given here.

Assays:
H9c2 [1] = assay: Cardioprotective activity against H2O2-induced injury in rat H9C2 cells assessed as increase in cell viability preincubated for 24 hrs followed by H2O2 addition measured after 24 hrs by MTT assay
SH-SY5Y [2] = assay: Neuroprotective activity against MPP+-induced injury in human SH-SY5Y cells assessed as cell viability at 5 uM preincubated for 16 hrs followed by MPP+ addition measured after 8 hrs (reference value: 40.71 to 55.85%); assay type: functional; settings: read-out: Activity
SH-SY5Y [3] = assay: Neuroprotective activity against MPP+-induced injury in human SH-SY5Y cells assessed as cell viability at 50 uM preincubated for 16 hrs followed by MPP+ addition measured after 8 hrs (reference value: 40.71 to 55.85%); assay type: functional; settings: read-out: Activity
SH-SY5Y [4] = assay: Induction of autophagy in human SH-SY5Y cells transfected with GFP-LC3 at 5 uM by MDC staining-based fluorescence microscopic method; assay type: functional, cell-based
[5] = Cytotoxicity against human SH-SY5Y cells assessed as inhibition of cell growth at 50 uM after 72 hrs by MTT assay relative to control; assay type: cell-based
[6] = Cytotoxicity against human MCF7 cells assessed as inhibition of cell growth at 50 uM after 72 hrs by MTT assay relative to control; assay type: cell-based
H9c2 [7] = assay: Cardioprotective activity against H2O2-induced injury in […] H9C2 cells assessed as increase in cell viability preincubated for 24 hrs followed by H2O2 addition measured after 24 hrs by MTT assay; assay type: functional, cell-based; settings: Rattus norvegicus
Procedure, shortened: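 H9c2 cardiomyocytes injured with H2O2; cell viability read-out, with diazoxide as positive control.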

SH-SY5Y [8] = assay: Induction of autophagy in human SH-SY5Y cells at 12.5 to 50 uM after 24 by MDC staining-based flow cytometric method; assay type: functional, cell-based
Procedure, shortened: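 SH-SY5Y cells were treated with compound for the indicated times, then stained with monodansylcadaverine. The MDC-positive cell ratio was measured by flow cytometry as the quantitative autophagy read-out.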

SMILES	EC50 (H9c2 [1]) [µM]	viability at 5 µM (SH-SY5Y [2]) [%]	viability at 50 µM (SH-SY5Y [3]) [%]	other results
COc1cccc(Cc2coc3cc(O)cc(O)c3c2=O)c1	> 100			
COc1ccc(Cc2coc3cc(O)ccc3c2=O)cc1	32.1			
COc1ccc(Cc2coc3cc(O)cc(O)c3c2=O)cc1	> 100			
COc1cc(OC)c2c(=O)c(Cc3ccc(Cl)c(Cl)c3)coc2c1	23.8	62.4	48.9	Activity (SH-SY5Y [4]): Active
COc1cc(OC)c(OC)cc1Cc1coc2cc(O)cc(O)c2c1=O		62.1	48.4	inhibition at 72 h, 50 µM [5]: 15.3%; inhibition at 72 h, 50 µM [6]: 49.5%; EC50 (H9c2 [7]): 15.7 µM
COc1ccc(Cc2coc3cc(OC)cc(OC)c3c2=O)cc1	> 100			
COc1cc(OC)c2c(=O)c(Cc3ccc(C(F)(F)F)cc3)coc2c1	> 100			
COc1cc(OC)c2c(=O)c(Cc3cccs3)coc2c1	74.3	37.8	42.2	
COc1ccc(Cc2coc3cc(O)cc(O)c3c2=O)cc1OC	12.1	60.3	60.9	Activity (SH-SY5Y [4]): Active; Activity (SH-SY5Y [8]): Active
COc1ccc(Cc2coc3cc(OCCCl)cc(O)c3c2=O)cc1	> 100			
CCC(=O)Oc1cc(O)c2c(=O)c(Cc3ccc(OC)cc3)coc2c1	> 100			
COc1ccccc1Cc1coc2cccc(O)c2c1=O	> 100			
COc1ccccc1Cc1coc2cc(O)cc(O)c2c1=O	24.4			
O=c1c(Cc2ccc(C(F)(F)F)cc2)coc2cc(O)cc(O)c12	12.7			
COc1ccc(Cc2coc3cc(OCCCCCl)cc(O)c3c2=O)cc1	> 100			
COc1ccccc1Cc1coc2cc(O)ccc2c1=O	12.7	38.1	37.5	
COc1ccc(Cc2coc3cc(OCC=C(C)C)cc(O)c3c2=O)cc1	> 100			
COc1ccc(Cc2coc3cc(OC(=O)N(C)C)cc(O)c3c2=O)cc1	19.9	42.5	35.5	
COc1ccc(Cc2coc3cccc(O)c3c2=O)cc1	> 100			
COc1ccc(Cc2coc3cc(OC(C)=O)cc(O)c3c2=O)cc1	> 100			
